According to ChEMBL document CHEMBL5058577, “EUbOPEN Chemogenomics Library 2 (Multiplex)” (2022):

Tested on: HEK-293T
Test: Multiplex assay against HEK293T
Format: toxicity, cell-based
Conditions: human
How it was run: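 Compound was added to live cells that had been stained at seeding with Hoechst33342, BioTracker Green Microtubule Cytoskeleton Dye, MitoTracker Red and Annexin V Alexa Fluor 680, and imaging followed on a CQ1 microscope at 37°C and 5% CO2. CellPathfinder machine-learning gating divided cells into Hoechst high-intensity objects or normal cells, normal cells into healthy, pyknosed or fragmented nuclei, and pyknosed cells into mitotic or apoptotic. Tubulin, mitochondrial-mass and membrane-permeability phenotypes are per cents of healthy-nucleus cells.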

[1] = 12 h, 1 µM, compound concentration 1 uM, replicate 1
[2] = 12 h, 1 µM, compound concentration 1 uM, replicate 2
[3] = 12 h, 10 µM, compound concentration 10 uM, replicate 1
[4] = 12 h, 10 µM, compound concentration 10 uM, replicate 2
[5] = 24 h, 1 µM, compound concentration 1 uM, replicate 1
[6] = 24 h, 1 µM, compound concentration 1 uM, replicate 2
[7] = 24 h, 10 µM, compound concentration 10 uM, replicate 1
[8] = 24 h, 10 µM, compound concentration 10 uM, replicate 2
[9] = 48 h, 1 µM, compound concentration 1 uM, replicate 1
[10] = 48 h, 1 µM, compound concentration 1 uM, replicate 2
[11] = 48 h, 10 µM, compound concentration 10 uM, replicate 1
[12] = 48 h, 10 µM, compound concentration 10 uM, replicate 2

## C[C@H]1[C@H]2CC[C@H]3[C@@H]4CC=C5C[C@@H](N(C)C)CC[C@]5(C)[C@H]4CC[C@]23CN1C [CONESSINE]
[1]
  Population Apoptotic (%): 35%
  Population Fragmented Nuclei (%): 5%
  Population Healthy Nuclei (%): 78%
  Population Hoechst High Intensity Objects (%): 6%
  Population Membrane Permeable-Phenotype (%): 0%
  Population Mitochondria Different-Phenotype (%): 39%
  Population Mitotic Cells (%): 65%
  Population Normal (%): 93%
  Population Pyknosed Nuclei (%): 16%
  Population Tubulin-Different-Phenotype (%): 26%
  Total Cell Count: 400
[2]
  Population Apoptotic (%): 48%
  Population Fragmented Nuclei (%): 4%
  Population Healthy Nuclei (%): 85%
  Population Hoechst High Intensity Objects (%): 8%
  Population Mitochondria Different-Phenotype (%): 58%
  Population Mitotic Cells (%): 51%
  Population Normal (%): 91%
  Population Pyknosed Nuclei (%): 10%
  Population Tubulin-Different-Phenotype (%): 22%
  Total Cell Count: 356
[3]
  Population Apoptotic (%): 35%
  Population Fragmented Nuclei (%): 6%
  Population Healthy Nuclei (%): 77%
  Population Hoechst High Intensity Objects (%): 6%
  Population Membrane Permeable-Phenotype (%): 1%
  Population Mitochondria Different-Phenotype (%): 56%
  Population Mitotic Cells (%): 65%
  Population Normal (%): 93%
  Population Pyknosed Nuclei (%): 15%
  Population Tubulin-Different-Phenotype (%): 38%
  Total Cell Count: 419
[4]
  Population Apoptotic (%): 59%
  Population Fragmented Nuclei (%): 7%
  Population Healthy Nuclei (%): 78%
  Population Hoechst High Intensity Objects (%): 9%
  Population Membrane Permeable-Phenotype (%): 0%
  Population Mitochondria Different-Phenotype (%): 62%
  Population Mitotic Cells (%): 40%
  Population Normal (%): 90%
  Population Pyknosed Nuclei (%): 14%
  Population Tubulin-Different-Phenotype (%): 30%
  Total Cell Count: 384
[5]
  Population Apoptotic (%): 26%
  Population Fragmented Nuclei (%): 9%
  Population Healthy Nuclei (%): 80%
  Population Hoechst High Intensity Objects (%): 5%
  Population Membrane Permeable-Phenotype (%): 1%
  Population Mitochondria Different-Phenotype (%): 22%
  Population Mitotic Cells (%): 73%
  Population Normal (%): 94%
  Population Pyknosed Nuclei (%): 10%
  Population Tubulin-Different-Phenotype (%): 17%
  Total Cell Count: 514
[6]
  Population Apoptotic (%): 25%
  Population Fragmented Nuclei (%): 8%
  Population Healthy Nuclei (%): 81%
  Population Hoechst High Intensity Objects (%): 4%
  Population Membrane Permeable-Phenotype (%): 0%
  Population Mitochondria Different-Phenotype (%): 34%
  Population Mitotic Cells (%): 75%
  Population Normal (%): 95%
  Population Tubulin-Different-Phenotype (%): 16%
  Total Cell Count: 484
[7]
  Population Apoptotic (%): 27%
  Population Fragmented Nuclei (%): 9%
  Population Healthy Nuclei (%): 79%
  Population Hoechst High Intensity Objects (%): 6%
  Population Membrane Permeable-Phenotype (%): 1%
  Population Mitochondria Different-Phenotype (%): 38%
  Population Mitotic Cells (%): 72%
  Population Normal (%): 93%
  Population Pyknosed Nuclei (%): 11%
  Population Tubulin-Different-Phenotype (%): 28%
  Total Cell Count: 572
[8]
  Population Apoptotic (%): 47%
  Population Healthy Nuclei (%): 82%
  Population Hoechst High Intensity Objects (%): 9%
  Population Membrane Permeable-Phenotype (%): 0%
  Population Mitochondria Different-Phenotype (%): 43%
  Population Mitotic Cells (%): 52%
  Population Normal (%): 90%
  Population Pyknosed Nuclei (%): 7%
  Population Tubulin-Different-Phenotype (%): 24%
  Total Cell Count: 474
[9]
  Population Apoptotic (%): 30%
  Population Fragmented Nuclei (%): 9%
  Population Healthy Nuclei (%): 82%
  Population Hoechst High Intensity Objects (%): 2%
  Population Membrane Permeable-Phenotype (%): 1%
  Population Mitochondria Different-Phenotype (%): 18%
  Population Mitotic Cells (%): 69%
  Population Normal (%): 97%
  Population Pyknosed Nuclei (%): 7%
  Population Tubulin-Different-Phenotype (%): 12%
  Total Cell Count: 735
[10]
  Population Apoptotic (%): 36%
  Population Fragmented Nuclei (%): 10%
  Population Healthy Nuclei (%): 83%
  Population Hoechst High Intensity Objects (%): 4%
  Population Mitochondria Different-Phenotype (%): 20%
  Population Mitotic Cells (%): 63%
  Population Normal (%): 95%
  Population Pyknosed Nuclei (%): 5%
  Population Tubulin-Different-Phenotype (%): 11%
  Total Cell Count: 630
[11]
  Population Apoptotic (%): 27%
  Population Fragmented Nuclei (%): 14%
  Population Healthy Nuclei (%): 78%
  Population Hoechst High Intensity Objects (%): 4%
  Population Membrane Permeable-Phenotype (%): 1%
  Population Mitochondria Different-Phenotype (%): 23%
  Population Mitotic Cells (%): 72%
  Population Normal (%): 95%
  Population Pyknosed Nuclei (%): 6%
  Population Tubulin-Different-Phenotype (%): 15%
  Total Cell Count: 767
[12]
  Population Apoptotic (%): 36%
  Population Fragmented Nuclei (%): 10%
  Population Healthy Nuclei (%): 81%
  Population Hoechst High Intensity Objects (%): 5%
  Population Membrane Permeable-Phenotype (%): 0%
  Population Mitochondria Different-Phenotype (%): 32%
  Population Mitotic Cells (%): 63%
  Population Normal (%): 94%
  Population Pyknosed Nuclei (%): 7%
  Population Tubulin-Different-Phenotype (%): 17%
  Total Cell Count: 618
